IC50 data for 12 molecules are collected here from ChEMBL document CHEMBL1143728, “Anti-inflammatory benzenoids from Antrodia camphorata” (J Nat Prod, 2007).

This test deals with Neutrophil. The test is described as follows: Inhibition of fMLP-induced superoxide production in human neutrophils. Format: functional, cell-based. The method in brief: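 Neutrophils from venous blood of healthy volunteers (20-35 years), isolated by double-gradient Ficoll-Hypaque centrifugation with hypotonic lysis of red cells. Cells at 1 × 10⁶ cells/mL preincubated with test agent (100 µmol/L) 5 min at 37 °C, then stimulated with fMLP (1 µmol/L) in presence of ferricytochrome c (0.5 mg/mL). Extracellular superoxide read continuously by ferricytochrome c reduction at 550 nm. Inhibition % = [(control−resting)−(compound−resting)]/(control−resting) × 100. Three independent experiments, SEM; ibuprofen positive control.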
Usually IC50 stands for the point on the concentration scale where inhibition reaches its midpoint. Higher therefore signals weaker potency. Molecule `C=C(CC[C@@H](C(=O)O)[C@H]1CC[C@@]2(C)C3=CC[C@H]4C(C)(C)[C@@H](O)CC[C@]4(C)C3=CC[C@]12C)C(C)C` [DEHYDROEBURICOIC ACID] had an IC50 of 77.5 µM. In the case of `C=C(C)C#Cc1c(OC)cc(OC)c(OC)c1C` [ANTROCAMPHIN A], half-maximal inhibition (IC50) was put at 9.33 µM.

`C[C@H]1[C@H](O)CC[C@@H]2[C@]1(C)CC[C@H]1[C@@]2(C)CC[C@@]2(C)[C@@H]3CC(C)(C)CC[C@]3(C)CC[C@]12C` gave an IC50 of over 100 µM.

In turn, `COc1cc(OC)c(OC)c(C)c1C#CC(C)=O` [ANTROCAMPHIN B] had an IC50 of over 100 µM. Molecule `c1cc2c(cc1[C@H]1OC[C@H]3[C@@H]1CO[C@@H]3c1ccc3c(c1)OCO3)OCO2` [SESAMIN] showed an IC50 of 90.2 µM. For the molecule `COc1cc(C(=O)Cl)c(OC)c(OC)c1OC`, the IC50 was over 100 µM. For the molecule `C=C(CC[C@@H](C)[C@H]1CC[C@H]2C3=C(C(=O)C[C@]12C)[C@@]1(C)CCC(=O)[C@@H](C)[C@@H]1CC3=O)[C@H](C)C(=O)O` [ANTCIN B], half-maximal inhibition (IC50) required 9.82 µM. The same measure for `COc1cc(C)c(OC)c2c1OCO2`: 26.1 µM; for `CC(C)Cc1ccc(C(C)C(=O)O)cc1` (configuration not stated) [IBUPROFEN]: 27.5 µM. `COc1cc(OC)c(OC)c(C)c1C#C[C@@]1(C)OC(=O)O[C@@]1(C)C#Cc1c(OC)cc(OC)c(OC)c1C` [ANTRODIOXOLANONE] had an IC50 of over 100 µM.

In turn, `C=C(CC[C@@H](C)[C@H]1CC[C@H]2C3=C(C(=O)C[C@]12C)[C@@]1(C)CCC(=O)[C@@H](C)[C@@H]1CC3)[C@H](C)C(=O)O` [ANTICIN A] registered an IC50 of 8.55 µM. The same measure for `COc1c(C)c(-c2c(C)c(OC)c3c(c2OC)OCO3)c(OC)c2c1OCO2`: over 100 µM.
